# Screening data deposited in PubChem BioAssay by Johns Hopkins Ion Channel Center.
# MrgX1 antagonist = antagonists of human MrgX1 receptor, primary screen, HEK293 cells, Fluo-4 calcium flux | AID 588676, 2011 | Mas-related G-protein coupled receptor member X1 (Homo sapiens), Q96LB2 | B-score at 10 µM | 310,000 compounds, 1.3% hits | BAM8-22 antagonism; active compounds read low;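 active means calcium-response B-score plate-corrected more than 3 library SD below zero, starting fluorescence within 5 deviations, no agonist response on first addition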;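 further: peak minus trough fluorescence over baseline after final BAM8-22 challenge near maximal dose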
# Target sequence (Q96LB2 whole entry, looked up): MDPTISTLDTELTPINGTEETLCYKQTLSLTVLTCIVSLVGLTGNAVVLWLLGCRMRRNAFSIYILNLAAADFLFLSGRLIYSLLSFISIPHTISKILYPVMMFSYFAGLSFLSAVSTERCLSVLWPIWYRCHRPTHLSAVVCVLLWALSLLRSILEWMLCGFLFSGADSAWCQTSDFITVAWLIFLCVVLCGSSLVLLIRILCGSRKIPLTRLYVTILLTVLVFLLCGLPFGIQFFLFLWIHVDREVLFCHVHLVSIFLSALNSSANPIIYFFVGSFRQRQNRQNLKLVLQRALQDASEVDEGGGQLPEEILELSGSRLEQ
# RGS4 pot = RGS4 potentiators or activators, primary screen, cell-based, HEK293 M3R inducible RGS4, calcium flux. 310,000 compounds, 0.92% hits. B-score at 10 µM. carbachol calcium flux Fluo4; active compounds read low;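 active means B-score of the integrated calcium signal more than 4 SD below the library mean, with starting fluorescence not abnormally high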;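 further: negative B-score means reduced calcium response which marks RGS4 activation or potentiation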
#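 Test system: HEK293 cells with stable M3R and inducible RGS4; also added: carbachol at ECmax as muscarinic agonist stimulus; schedule: dye loading 30 min 37 °C, buffer rest 30 min RT; technique: kinetic calcium fluorescence imaging with Fluo4-AM dye, 2 µM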
# MrgX1 ag = agonists of human MrgX1 receptor, primary screen, HEK293 cells, Fluo-4 calcium flux | Fluo-4 calcium fluorescence, agonist mode; active compounds read high | B-score at 10 µM | 310,000 compounds, 0.44% hits | AID 588627, 2011;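 active means calcium response B-score plate-corrected fluorescence ratio at least 3 library SD, with starting fluorescence B-score inside 5 SD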
#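 Assay system: MrgX1-expressing HEK293 cells / Amount: fifteen thousand cells per well / Doses: test compound in the initial addition of three / Timing: cells plated overnight, dye loaded 0.5 h 37 °C, 0.5 h room temperature / Technique: kinetic calcium dye fluorescence, Fluo-4 NW / Control set: positive and negative controls per plate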
# RGS4 inh = RGS4 inhibitors, primary screen, cell-based, HEK293 M3R inducible RGS4, calcium flux; Fluo-4 calcium flux; active compounds read high; triggered by carbachol at its EC20; Regulator of G-protein signaling 4 (Homo sapiens), P49798; B-score at 10 µM; AID 463165, 2010; 310,000 compounds, 0.45% hits;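 active means B-score, a plate-corrected calcium signal, over three deviations above library mean, with baseline fluorescence within five deviations of library mean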;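 further: RGS4 expression induced by doxycycline in cells with stable M3 receptor; B-score is computed from the integrated fluorescence ratio over baseline after carbachol; higher B-score means a larger calcium signal and so more RGS4 inhibition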
# Target sequence (P49798 whole entry, looked up): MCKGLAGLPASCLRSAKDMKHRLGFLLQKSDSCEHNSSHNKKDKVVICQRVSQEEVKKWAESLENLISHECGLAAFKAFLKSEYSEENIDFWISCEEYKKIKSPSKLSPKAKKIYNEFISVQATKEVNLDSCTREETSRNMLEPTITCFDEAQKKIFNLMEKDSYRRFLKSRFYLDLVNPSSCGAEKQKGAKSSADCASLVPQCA
# MrgX1 allo act = positive allosteric modulators of MrgX1, primary screen, HEK293 cells, Fluo-4 calcium flux | Mas-related G-protein coupled receptor member X1 (Homo sapiens), Q96LB2 | FDSS; active compounds read high | B-score at 10 µM | 310,000 compounds, 0.63% hits;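 active means plate-corrected calcium response at least 3 library SD above typical, normal starting fluorescence, not activating the receptor alone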;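 further: compound read alongside a low EC10 to EC30 dose of BAM8-22 agonist; peak minus trough fluorescence over baseline measured at the second addition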
# MrgX1 allo conf = MrgX1 positive allosteric modulators, duplicate retest, confirmation, HEK293 cells, Fluo-4 calcium flux | shares compounds with MrgX1 allo act | Fluo-4 calcium fluorescence, FDSS | activation (ratio percentage), % at 10 µM | 1,200 compounds, 13% hits;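 active means ratio at least 3 SD above the weak peptide control, stable starting fluorescence, no direct agonism earlier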;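 further: compound followed by low BAM8-22 agonist challenge near EC20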
# HEK293 Ca flux = nonspecific calcium signal in parental HEK293, confirmation, counter-screen for MrgX1 antagonist project, parental HEK293 cells, Fluo-4 calcium flux. fluorescence ratio F(max-min)/F0 at 10 µM. Fluo-4 calcium fluorescence, FDSS. shares compounds with MrgX1 antagonist. 4,000 compounds, 2% hits;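 active means duplicate-averaged calcium fluorescence ratio at least three times the standard deviation of buffer wells, a nonspecific response in parental cells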
# HEK293 Ca counter = calcium response in parental HEK293 cells, primary screen, counter-screen for MrgX1 allosteric activator project, cell-based, Fluo-4 calcium flux, duplicate; shares compounds with MrgX1 antagonist; Fluo-4 fluorescence ratio; active compounds read high; fluorescence ratio F(max-min)/F0 at 10 µM; 4,000 compounds, 0.4% hits;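 active means calcium fluorescence ratio, averaged over duplicates, at least 3 SD of the buffer-well ratio, meaning a nonspecific response in receptor-free cells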;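 further: untransfected parental HEK293 lacking MrgX1 used as counterscreen for MrgX1 allosteric activators; fluorescence change taken during the second addition on a kinetic imager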
# HEK293 Ca cntr2 = calcium response in parental HEK293 cells, primary screen, counter-screen for MrgX1 agonist project, cell-based, Fluo-4 calcium flux, duplicate, agonist mode; shares compounds with MrgX1 antagonist; Fluo-4 calcium fluorescence (FDSS); active compounds read high; fluorescence ratio F(max-min)/F0 at 10 µM; 4,000 compounds, 8.7% hits; AID 624115, 2012;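 active means calcium fluorescence ratio at least three times the spread of buffer wells, meaning a non-specific response in parental cells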
# Hits are given with their value; - = inactive; . = not tested or not shown. An excerpt weighted towards active compounds, which were near 3.5% of everything screened.
SMILES,MrgX1 antagonist,RGS4 pot,MrgX1 ag,RGS4 inh,MrgX1 allo act,MrgX1 allo conf,HEK293 Ca flux,HEK293 Ca counter,HEK293 Ca cntr2
O=C(N[C@@H](Cc1c[nH]c2ccccc12)C(=O)O)c1ccccc1Cl,-,-,-,-,17,-,-,-,-
O=C(NCCN1CCOCC1)c1cc2ccccc2o1,-,-,-,-,-,.,.,.,.
S=C(NCCCN1CCOCC1)Nc1cccc(Cl)c1,-,-,-,-,11,-,-,-,-
Cc1ccccc1-n1ncc2c1CC(C)(C)CC2NC(=O)CCC(F)(F)F (stereo not given),-,-,-,-,9.8,-,-,-,-
O=C(COC(=O)c1ccc(S(=O)(=O)NCc2ccco2)cc1)Nc1ncc(Cl)cc1Cl,-,-,-,-,-,.,.,.,.
COc1ccccc1-c1c(C(F)(F)F)oc2cc(OC(=O)c3ccc([N+](=O)[O-])cc3)ccc2c1=O,-,-,-,-,-,.,.,.,.
CC1CCN(C(=O)Cn2c3ccccc3c3nc4n(c(=O)c32)CCS4)CC1,-,-,-,-,-,.,.,.,.
CCC1Nc2ncnc(N3CCCCC3)c2N(Cc2ccccc2)C1=O (stereo not given),-,-,-,-,7.5,-,-,-,-
O=C(Cc1cccs1)Nc1cc(SCCO)cc([N+](=O)[O-])c1,-,-,-,-,-,.,.,.,.
Cc1ccc(NC(=O)CN2C(=O)S/C(=C/c3ccc(-c4cc(C(=O)O)ccc4C)o3)C2=O)cc1C,-,-,-,-,-,.,.,.,.
CC1CN(c2nn3c(=O)c4ccccc4nc3c3ccccc23)CC(C)O1 (stereo not given),-,-,-,-,-,.,.,.,.
COc1ccccc1NC(=O)Cn1cnc2c(nnn2-c2ccc(C)cc2)c1=O,-,-,-,-,-,.,.,.,.
COc1cc(/C=C2/C(=N)N3C(=NC2=O)SN=C3S(=O)(=O)C(C)C)ccc1OC(=O)c1ccco1,-,-,-,-,38.5,37.3%,-,-,-
COCCN(C(=S)Nc1ccc(C)cc1C)C(C)c1ccco1 (stereo not given),-,-,-,-,-,.,.,.,.
Nc1c2c(nc3ccc(Br)cc13)N(Cc1ccccc1)CC2,-,-,-,-,8.3,-,-,-,-
CC(NC(=O)Cc1ccc(NC2=NC3CS(=O)(=O)CC3S2)cc1)c1ccccc1 (stereo not given),-,-,-,-,-,.,.,.,.
CN1CCN(C2=C(NS(=O)(=O)c3cccs3)C(=O)c3ccccc3C2=O)CC1,-,-,-,-,-,.,.,.,.
C/C(=N\NC(=O)c1ccc(Cl)c(S(=O)(=O)Nc2ccccc2Cl)c1)c1ccncc1,-,-,-,-,20.7,-,-,-,-
O=C(CNC(=O)c1ccc(Br)o1)NCc1cccc(Cl)c1,-,-,-,-,-,.,.,.,.
CCN1C=C(Cc2ccccc2C)C2=C(C1)C(c1ccccc1C)C(C#N)=C(N)O2 (stereo not given),-,-,-,-,18.1,-,-,-,-
Cc1ccc(C(=O)N2CCCC(CCC(=O)N3CCN(c4ccccn4)CC3)C2)cc1C (stereo not given),-,-,-,-,7.8,-,-,-,-
CCCNC(=O)c1nc(C)n(-c2cc(Cl)cc(Cl)c2)n1,-,-,-,-,-,.,.,.,.
COc1ccc(CN2CCC(n3nccc3NC(=O)C3CC3)CC2)c(Cl)c1OC,-,-,-,-,-,.,.,.,.
O=C(O)CN1CCCCC1,-,-,-,-,9.66,-,-,-,-
O=C(Nc1cccc(F)c1)/C(=C\c1cccnc1)NC(=O)c1ccco1,-,-,-,-,-,.,.,.,.
SMILES,MrgX1 antagonist,RGS4 pot,MrgX1 ag,RGS4 inh,MrgX1 allo act,MrgX1 allo conf,HEK293 Ca flux,HEK293 Ca counter,HEK293 Ca cntr2
COc1cccc(NC(=O)CN(C)C(=O)c2ccc3c(c2)S(=O)(=O)N=C2CCCCCN23)c1,-,-,-,-,-,.,.,.,.
CCC(Sc1ccc(C(=O)O)cc1)C(=O)O (stereo not given),-,-,-,-,-,.,.,.,.
Cc1cc2ccccc2nc1SCC(=O)N1c2ccccc2CC1C (stereo not given),-,-,-,-,-,.,.,.,.
COc1ccc(/C=N/NC(=O)c2ccc3nc[nH]c3c2)cc1,-,-,-,-,-,.,.,.,.
C/C(=N\NC(=O)c1cc2ccccc2cc1O)c1cc2ccccc2o1,-,-,-,-,21.5,-,-,-,-
COc1ccc(-c2nnc(NC(=O)c3ccc(S(=O)(=O)N4COCC4(C)C)cc3)o2)cc1,-,-,-,-,7,-,-,-,-
Cn1c(SCC(=O)N2CCCC2=O)nnc1-c1ccccc1F,-,-,-,-,8.8,-,-,-,-
CCOc1cc(/C=C2/C(=N)N3C(=NC2=O)SN=C3S(=O)(=O)C(C)C)ccc1OC(=O)c1ccco1,-,-,-,-,36.9,41.2%,-,-,47.7
O=C(Cn1cncn1)NCCCc1ccccc1,-,-,-,-,-,.,.,.,.
c1nc(N2CCC3(CC2)OCCO3)c2c3c(sc2n1)CCCC3,-,-,-,-,17,-,-,-,-
CSc1ncccc1C(=O)NNc1cc(Cl)ccc1Cl,-,-,-,-,-,.,.,.,.
COc1ccccc1COc1ccc2c(C)c(CC(=O)O)c(=O)oc2c1C,-,-,-,-,13,-,-,-,-
Nc1ccccc1C(=O)NC12CC3CC(CC(C3)C1)C2,-,-,-,-,10,-,-,-,-
C=CCn1c(=O)/c(=C/c2ccc(Cl)cc2)s/c1=C(/C#N)c1nnc2n1CCCCC2,-,-,-,-,-,.,.,.,.
Cn1nc(CC(=O)NC2CCCCCCCCCCC2)c2ccccc2c1=O,-,-,-,-,-,.,.,.,.
O=C(c1ccco1)N1CCN(C(c2ccccc2)c2nnnn2C2CCCC2)CC1 (stereo not given),-,-,-,-,-,.,.,.,.
COCc1cc(Sc2ccc(Br)cc2)nc(-c2ccccc2)n1,-,-,-,-,8.9,-,-,-,-
